# According to ChEMBL document CHEMBL4130342, “New semi-synthetic analogs of oleuropein show improved anticancer activity in vitro and in vivo” (Eur J Med Chem, 2017):
# What was measured:
# [1] = Antiproliferative activity against human FM3 cells after 72 hrs by MTT reduction assay; format: functional, cell-based
# Summary of the method: (§1)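 MTT reduction assay; adherent lines left to adhere overnight, suspension lines (HL-60, K562) seeded on the day. […] Incubation was 72 h at 37°C, with MTT added for the last 4 h. OD read at 545 nm (reference 690 nm). IC50 from 100(A0-A)/A0=50; means ± SD of 3 independent experiments.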
# PBMC [2] = experiment: Induction of apoptosis in human PBMC assessed as late apoptotic cells at 300 ug/ml after 24 hrs by propidium iodide staining-based flow cytometric method (reference value: 0.6%); format: cell-based
# Mus musculus [3] = experiment: In vivo induction of tumor-reactive immune response in C57BL/6 mouse allografted with mouse B16-F1 cells assessed as splenocyte-mediated syngeneic mouse B16-F1 cell lysis at 600 ug, ip administered every other day up to day 29 measured on day 29 post last dose by flow cytometric method (reference value: 3.3 to 3.9); format: functional
# Summary of the method: (§2)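 Male C57BL/6 mice (6-8 wk) were injected sc in the right flank with 10⁵ B16.F1 cells in PBS on day 0. From day 11, when tumors were palpable, they received ip doses in 200 µL PBS every other day (8 doses; 5 mice/group). On day 29, splenocytes were co-cultured unstimulated with targets at E:T 100:1 for 6 h at 37°C. CD107a/b MFI was read by flow cytometry, 2 mice/group tested individually.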
# PBMC [4] = experiment: Induction of apoptosis in human PBMC assessed as early apoptotic cells at 600 ug/ml after 24 hrs by propidium iodide staining-based flow cytometric method (reference value: 0.1%); format: cell-based
# PBMC [5] = experiment: Induction of apoptosis in human PBMC assessed as late apoptotic cells at 150 ug/ml after 24 hrs by propidium iodide staining-based flow cytometric method (reference value: 0.6%); format: cell-based
# PBMC [6] = experiment: Induction of apoptosis in human PBMC assessed as early apoptotic cells at 150 ug/ml after 24 hrs by propidium iodide staining-based flow cytometric method (reference value: 0.1%); format: cell-based
# B16-F1 [7] = experiment: Induction of apoptosis in mouse B16-F1 cells assessed as late apoptotic cells at 283.90 uM after 24 hrs by propidium iodide staining-based flow cytometric method (reference value: 0.9%); format: functional
# Mus musculus [8] = experiment: In vivo induction of tumor-reactive immune response in C57BL/6 mouse allografted with mouse B16-F1 cells assessed as splenocyte-mediated NK-sensitive mouse YAC-1 cell lysis at 300 ug, ip administered every other day up to day 29 measured on day 29 post last dose by flow cytometric method (reference value: 1.2 to 1.7); format: functional; summary of the method: as §2
# Mus musculus [9] = experiment: In vivo induction of tumor-reactive immune response in C57BL/6 mouse allografted with mouse B16-F1 cells assessed as splenocyte-mediated mouse WEHI 164 cell lysis at 300 ug, ip administered every other day up to day 29 measured on day 29 post last dose by flow cytometric method (reference value: 1.2 to 1.6); format: functional; summary of the method: as §2
# B16-F1 [10] = experiment: Induction of apoptosis in mouse B16-F1 cells assessed as necrotic cells at 283.90 uM after 72 hrs by propidium iodide staining-based flow cytometric method (reference value: 2.5%); format: functional
# Mus musculus [11] = experiment: Toxicity in C57BL/6 mouse allografted with mouse B16-F1 cells assessed as effect on mouse survival at 600 ug, ip administered every other day up to day 29; format: organism-based; settings: in vivo
# Summary of the method: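 Male C57BL/6 mice (6-8 wk) were injected sc with 10⁵ B16.F1 cells on day 0. From day 11 they received ip doses in 200 µL PBS every other day, 8 doses in total, with PBS controls. Tumors were caliper-measured every two days and the animals monitored to day 29 for signs of toxicity. Groups of 5.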
# HL-60 = experiment: Antiproliferative activity against human HL60 cells after 72 hrs by MTT reduction assay; format: functional, cell-based; settings: HL-60, 72 h; summary of the method: as §1
# HeLa = experiment: Antiproliferative activity against human HeLa cells after 72 hrs by MTT reduction assay; format: functional, cell-based; summary of the method: as §1
# PBMC [12] = experiment: Induction of apoptosis in human PBMC assessed as necrotic cells at 500 ug/ml after 24 hrs by propidium iodide staining-based flow cytometric method (reference value: 1%); format: cell-based
# B16-F1 [13] = experiment: Antitumor activity against mouse B16-F1 cells allografted in ip dosed C57BL/6 mouse assessed as tumor growth inhibition administered every other day up to day 29 measured on day 29 post last dose; format: functional, organism-based
# Summary of the method: (§3)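 Male C57BL/6 mice, 6-8 weeks old, received 10^5 B16.F1 cells sc in the right flank on day 0. From day 11 (palpable tumors), 5 mice/group were randomized and given ip doses in 200 µL PBS every other day, 8 doses in total, up to day 29. Control group received PBS. Tumors were measured by caliper every two days; volume = 1/2(length × width²).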
# B16-F1 [14] = experiment: Induction of apoptosis in mouse B16-F1 cells assessed as necrotic cells at 283.90 uM after 48 hrs by propidium iodide staining-based flow cytometric method (reference value: 1%); format: functional
# B16-F1 [15] = experiment: Antiproliferative activity against mouse B16-F1 cells after 72 hrs by MTT reduction assay; format: functional, cell-based; settings: B16-F1, 72 h; summary of the method: as §1
# B16-F1 [16] = experiment: Antitumor activity against mouse B16-F1 cells allografted in C57BL/6 mouse assessed as tumor volume at 600 ug, ip administered every other day up to day 29 measured on day 29 post last dose (reference value: 2.83 cm'3); format: functional; summary of the method: as §3
# Mus musculus [17] = experiment: In vivo induction of tumor-reactive immune response in C57BL/6 mouse allografted with mouse B16-F1 cells assessed as splenocyte-mediated syngeneic mouse B16-F1 cell lysis at 300 ug, ip administered every other day up to day 29 measured on day 29 post last dose by flow cytometric method (reference value: 3.3 to 3.9); format: functional; summary of the method: as §2
# PBMC [18] = experiment: Induction of apoptosis in human PBMC assessed as early apoptotic cells at 300 ug/ml after 24 hrs by propidium iodide staining-based flow cytometric method (reference value: 0.1%); format: cell-based
# B16-F1 [19] = experiment: Induction of apoptosis in mouse B16-F1 cells assessed as late apoptotic cells at 283.90 uM after 48 hrs by propidium iodide staining-based flow cytometric method (reference value: 0.5%); format: functional
# PBMC [20] = experiment: Induction of apoptosis in human PBMC assessed as necrotic cells at 150 ug/ml after 24 hrs by propidium iodide staining-based flow cytometric method (reference value: 1%); format: cell-based
# HCT-116 = experiment: Antiproliferative activity against human HCT116 cells after 72 hrs by MTT reduction assay; format: functional, cell-based; settings: HCT-116, 72 h
# Summary of the method: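 MTT reduction assay; adherent lines left to adhere overnight, suspension lines (HL-60, K562) seeded on the day. Incubation was 72 h at 37°C, with MTT added for the last 4 h.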
# PBMC [21] = experiment: Induction of apoptosis in human PBMC assessed as necrotic cells at 600 ug/ml after 24 hrs by propidium iodide staining-based flow cytometric method (reference value: 1%); format: cell-based
# MCF7 = experiment: Antiproliferative activity against human MCF7 cells after 72 hrs by MTT reduction assay; format: functional, cell-based; settings: MCF7, 72 h; summary of the method: as §1
# PBMC [22] = experiment: Induction of apoptosis in human PBMC assessed as late apoptotic cells at 600 ug/ml after 24 hrs by propidium iodide staining-based flow cytometric method (reference value: 0.6%); format: cell-based
# PBMC [23] = experiment: Induction of apoptosis in human PBMC assessed as late apoptotic cells at 400 ug/ml after 24 hrs by propidium iodide staining-based flow cytometric method (reference value: 0.6%); format: cell-based
smiles,measurement,setting,value
C/C=C1/[C@H](O[C@@H]2O[C@H](CO)[C@@H](O)[C@H](O)[C@H]2O)OC=C(C(=O)OC)[C@H]1CC(=O)OCCc1ccc(O)c(O)c1 [OLEUROPEIN],IC50,[1],269 to 275 µM
same,Activity,PBMC [2],1.9%
same,Flu intensity,Mus musculus [3],6.6 - 7.5
same,Activity,PBMC [4],6.5%
same,Activity,PBMC [5],1.5%
same,Activity,PBMC [6],0.8%
same,Activity,B16-F1 [7],6.9%
same,Flu intensity,Mus musculus [8],2.3 - 2.7
same,Flu intensity,Mus musculus [9],1.1 - 1.3
same,Activity,B16-F1 [10],21.8%
same,Activity,Mus musculus [11],Non-Toxic
same,IC50,HL-60,54.3 µM
same,IC50,HeLa,265 to 276 µM
same,Activity,PBMC [12],10.3%
same,TGI,B16-F1 [13],Dose-dependent effect
same,Activity,B16-F1 [14],4.2%
same,IC50,B16-F1 [15],284 µM
same,Activity,B16-F1 [16],2.33 cm3
same,Flu intensity,Mus musculus [17],3.2 - 3.9
same,Activity,PBMC [18],1.2%
same,Activity,B16-F1 [19],9.8%
same,Activity,PBMC [20],2.5%
same,IC50,HCT-116,182 to 185 µM
same,Activity,PBMC [21],16.4%
same,IC50,MCF7,162 to 170 µM
same,Activity,PBMC [22],12.4%
same,Activity,PBMC [23],3%
